Shown are actives, neighbours in structure and some others; about 1.4% of the full set was active somewhere.
CRFBP-R2 block – antagonists of CRF-binding protein/CRF-R2 receptor complex. HEK293 CRF-R2/CRF-BP, CRF-induced calcium fluorescence. actives 0.59% (n = 350,000). inhibition, % at 11.8 µM. AID 588475;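 active = inhibition of the ligand-induced calcium signal above about 50% at the single tested concentration, limit read from the data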
cardiac RTF act – cardiac RTF calcium sensitization | P19429+P45379 | IANBD-labeled TnC RTF fluorescence at EC20 calcium; 0% EC20 calcium, 100% full calcium | activation, % at 7.2 µM | actives 0.24% (n = 340,000) | AID 493008;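 active = activation above the mean over all tested compounds plus 3 SD, cut at about 30% in these data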;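 note: rise in fluorescence read as greater calcium sensitivity of cardiac thin filaments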
Tn6 DDE FP – disrupts Tn6 cyclic peptide binding to fibrin D-Dimer-E complex; Fibrin DD(E) TRITC-Tn6 fluorescence polarization displacement; inhibition, % at 8.3 µM; actives 0.21% (n = 370,000);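 active = inhibition above a per-campaign cutoff: mean of compounds within control limits plus 3 SD, cut at about 15% in these data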;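 note: 0% = median of all compound wells on the plate and 100% = blocking peptide control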
Target sequence (P02675 whole entry, looked up): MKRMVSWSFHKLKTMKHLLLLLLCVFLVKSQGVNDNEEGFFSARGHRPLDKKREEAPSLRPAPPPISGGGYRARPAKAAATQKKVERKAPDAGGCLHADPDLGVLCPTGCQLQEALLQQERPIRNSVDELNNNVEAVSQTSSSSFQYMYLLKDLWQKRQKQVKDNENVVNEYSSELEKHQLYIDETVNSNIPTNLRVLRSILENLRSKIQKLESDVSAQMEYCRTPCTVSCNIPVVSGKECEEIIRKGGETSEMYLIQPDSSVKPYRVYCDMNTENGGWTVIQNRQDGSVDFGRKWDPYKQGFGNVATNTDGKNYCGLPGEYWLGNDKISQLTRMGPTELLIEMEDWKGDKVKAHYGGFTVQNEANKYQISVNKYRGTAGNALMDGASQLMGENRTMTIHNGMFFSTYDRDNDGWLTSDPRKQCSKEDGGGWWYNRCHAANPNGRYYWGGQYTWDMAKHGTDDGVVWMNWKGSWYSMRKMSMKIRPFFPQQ
CRFBP-R2 agonist – CRF-BP/CRF-R2 complex agonism. actives 0.46% (n = 350,000). HEK293 CRF-R2/CRF-BP, calcium dye fluorescence (FLIPR); percent of saturating CRF peptide response. activation, % at 13.2 µM;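 active = activation of at least 50%, plus an integration ratio under a set limit after plate pattern correction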;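 note: plate controls were neutral control wells without compound for no effect and CRF at EC100 for full effect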
Tn7 DDE FP – DD(E)-Tn7 binding inhibition, primary FP screen | P02675 | FP displacement of FITC-Tn7 peptide from fibrin DD(E); 0% = median of compound wells per plate | inhibition, % at 8.3 µM | actives 0.13% (n = 370,000);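 active = inhibition above the mean of compounds falling within the control limits plus 3 SD of them, cut at about 14% in these data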;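 note: 0% = plate median of compound wells and 100% = 10 µM Aha-Tn7 peptide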
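Assay system: Human clot-derived fibrin DD(E) complex | Buffer or medium: Tris/NaCl/CaCl2 buffer, pH 7.8 | Repeats: One replicate per compound | Benchmarks: Aha-Tn7 high control | Measure: % inhibition scaled between sample-field median and high-control FP | Schedule: 10 min plus 3 h, room temperature | Signal: Fluorescence polarization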
RTF Ca sens inh – cardiac RTF calcium desensitization; actives 0.12% (n = 340,000); AID 493244; P19429+P45379; IANBD-labeled cardiac RTF, Ca2+ fluorescence; inhibition, % at 7.15 µM;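 active = inhibition above the mean inhibition of all tested compounds plus 3 SD, cut at about 17% in these data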;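 note: assay run at fixed EC70 calcium of 1.6 mM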
Active calls of the source: *; · = not tested or not shown.

SMILES	CRFBP-R2 block	cardiac RTF act	Tn6 DDE FP	CRFBP-R2 agonist	Tn7 DDE FP	RTF Ca sens inh
COc1ccc(CN2CCCCC2C)cc1C (stereo not given)	60*	5	-8	162*	-5	8
CCCCC(=O)NC(=S)NNC(=O)CCc1ccccc1	14	-1	-3	71*	-1	10
CCOC(=O)C(NCc1ccccn1)(NC(=O)c1cccnc1)C(F)(F)F (stereo not given)	61*	-6	8	-3	2	-11
CCOC(=O)Cc1csc(NC(=S)NC(=O)c2ccc([N+](=O)[O-])cc2)n1	57*	-3	4	18	-6	-3
CCOC(=O)C(Cc1ccccc1)NC(=O)CCc1nnc2ccc(N3CCCC3)nn12 (stereo not given)	58*	3	-2	0	-9	-3
Cc1cc(C)cc(Nc2c(F)c(F)c(F)c(F)c2C(=O)O)c1	52*	·	3	-2	-5	·
COc1ccc(NC(=O)CN2CCC3(O)CCCCC3C2c2cc(OC)ccc2OC)cc1 (stereo not given)	51*	-1	-2	-1	-2	-4
COC(=O)c1ccc(/C=C2/SC(=S)N(CCCC(=O)Nc3ccccn3)C2=O)cc1	-5	-3	1	7	-2	8
COc1ccc(CN2CCN(C(=O)c3cccs3)CC2)c(OC)c1OC	58*	-5	-3	-2	-5	6
CC(=O)NC(Cc1cccc(F)c1)C(=O)NC1CCN(c2ncccc2[N+](=O)[O-])CC1 (stereo not given)	36	3	2	1	2	-2
Cc1cc(=O)n2[nH]c(Nc3cccc(Cl)c3)nc2n1	-13	3	-4	116*	3	-2
COc1ccc(CCNC(=O)Cn2ncc3c2-c2cc(C)ccc2OC3)cc1	·	·	2	·	-3	·
Cc1ccc(C(=O)NC(=S)NNC(=O)c2ccc([N+](=O)[O-])cc2)cc1	-24	14	-6	94*	0	-17
CN1/C(=C\C=C(/C#N)C(=O)Nc2ccccc2F)C(C)(C)c2ccccc21	-193	39*	6	257*	-4	-31
COCc1cccc(-c2csc(C(NC(C)=O)c3ccccc3)n2)c1 (stereo not given)	·	·	1	·	2	·
COc1ccc2c(c1)CCCN2C(=O)C1CCCN(S(=O)(=O)c2ccc(C)c(C)c2)C1 (stereo not given)	·	·	0	·	4	·
Nc1nc(F)nc2c1ncn2[C@@H]1O[C@H](CO)[C@@H](O)[C@@H]1O	50*	-2	0	-1	3	14
O=C(O)c1ccc2oc(=O)c(S(=O)(=O)c3ccc(F)cc3)cc2c1	-22	-2	-4	6	-7	-1
COc1ccccc1C(NC(=O)C1CCN(CCOc2ccccc2)CC1)c1ccccn1 (stereo not given)	·	·	-3	·	4	·
CC1=NOC(=O)/C1=C\c1ccc(-c2cc(Cl)ccc2Cl)o1	-79	-2	3	116*	-4	2
CCCCCCc1cc2cc(S(=O)(=O)c3ccc(F)cc3)c(=O)oc2cc1O	11	-19	6	54*	3	-6
O=C1CSC(c2cccc(F)c2)N1c1c(F)cccc1F (stereo not given)	42	2	0	-4	2	-1
CC(C)CC(N)c1csc(Nc2ncccn2)n1 (stereo not given)	·	·	1	·	3	·
CCn1c(C)c(C(C)=O)c(N2CCN(C(c3ccccc3)c3ccccc3)CC2)nc1=S	5	5	1	2	-2	7
N#C/C(=C\c1cccn1S(=O)(=O)c1ccccc1)S(=O)(=O)c1ccc(F)cc1	·	·	-1	·	5	·
SMILES	CRFBP-R2 block	cardiac RTF act	Tn6 DDE FP	CRFBP-R2 agonist	Tn7 DDE FP	RTF Ca sens inh
COc1ccc(C)cc1S(=O)(=O)N1CCN(S(=O)(=O)c2cc(C)ccc2OC)CC1	54*	4	0	-6	-10	0
COc1ccc(Cl)cc1C(=O)NNC(=O)COC(=O)c1cccs1	104*	1	-11	-1	-6	4
COc1ccc(-c2nn(-c3ccccc3)cc2/C=C(\C#N)S(=O)(=O)c2ccccc2)cc1OC	66*	-2	-9	12	-3	4
COc1ccc(C2c3ccc(O)cc3Oc3ncn(CCN4CCOCC4)c(=N)c32)cc1OC (stereo not given)	3	25	4	-3	-7	-21
Cc1ccc(NC(=O)c2cc(NC(=O)/C=C\C(=O)O)ccc2N2CCCCC2)cc1	95*	-2	-8	0	4	2
Cc1cccc(NS(=O)(=O)c2cccc(C(=O)N3CCC3)c2)c1	-9	3	1	-1	2	2
O=C(Nc1cc(S(=O)(=O)N2CCCCC2)ccc1Cl)c1ccccc1NS(=O)(=O)c1ccc(F)cc1	108*	5	2	47	-12	-25
Cc1ccc(/C(C#N)=C\c2ccc(N3CCOCC3)o2)cc1	0	15	9	2	-1	-13
CC(=O)NC1=NN(C(C)=O)C(C)(c2ccc(Br)cc2)S1 (stereo not given)	-14	3	0	4	7	-2
CN(C)CCNC(=O)c1sc2nc(-c3ccccc3)cc(C(F)(F)F)c2c1N	-32	-1	-2	24	-3	-7
Nc1c(C=C2C=CC(=O)C=C2)c(=O)nc2sc(CC(=O)N3CCOCC3)nn12	8	5	-14	0	3	2
COc1ccc2[nH]cc(CCNC(=O)/C=C/[C@H]3O[C@@H](n4cnc5c(NC(=O)c6ccccc6)ncnc54)[C@H](O)[C@@H]3O)c2c1	·	·	0	·	-5	·
CCc1nc2c(OCC3CCCCC3)cccn2c1N(C)C(=O)c1ccccc1F	·	·	6	·	-4	·
C/C(=N\OCC(=O)Nc1ccc(F)c(F)c1F)c1cc2ccccc2o1	54*	-4	4	4	2	-21
CCCC1CCC2(CC1)CCC2OC(=S)Nc1ccc(I)cc1 (stereo not given)	·	·	-2	·	-2	·
CC(C)(C)c1ccc(-c2nnc(SCC(=O)c3ccc([N+](=O)[O-])cc3)n2-c2ccc(Cl)cc2)cc1	·	·	10	·	10	·
c1cnc2ccc3ncccc3c2c1	11	6	6	5	-1	-8
C[C@H]1[C@H](NC(=O)c2ccc(Cl)c(Cl)c2)CC[C@@]23CCCN2C(=O)CCC[C@@H]13	·	·	2	·	3	·
CCC/C(C#Cc1ccc(N(C)C)cc1)=C1/c2ccccc2C(=O)N1c1ccccc1	-36	114*	10	79*	-1	-60
Cc1ccccc1CNC(=O)c1ccccc1N	55*	2	-1	0	3	0
O=C1c2cccc3cccc(c23)C(=O)N1c1nccs1	21	-7	11	-2	2	-5
CN1C(=O)/C(=C\c2ccc(N(C)C)cc2)OC1=S	-187	46*	5	211*	-8	-132

Screening results as filed in PubChem BioAssay.
